PubChem BioAssay
The source made the active and inactive calls.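 Rule for the calls, unless noted: active = GFP response above 150% of the DMSO level; inconclusive = fewer than 70 events counted for a yeast strain; inactive = the rest.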

How the values were obtained:
[1] = RPL19A-GFP modulators, yeast TOR pathway, confirmation, cell-based, S. cerevisiae, flow cytometry, cherry picks, mother/daughter gates (AID 2270;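 active = GFP response below 50% of the DMSO control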); conditions: S. cerevisiae RPL19A-GFP strain, 3 h, at 10 µM, stronger effect = lower value, 100 = same GFP as DMSO wells
[2] = LAP4-GFP expression modulators in yeast, confirmation, cell-based, cherry picks, flow cytometry, mother/daughter gates (AID 2271;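 active = GFP response above 150% of the DMSO control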;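 note: ratio of sample to DMSO plate mean so 100% equals DMSO level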); conditions: S. cerevisiae LAP4-GFP strain, 3 h, at 10 µM, stronger effect = higher value, 100 means same as DMSO control
How it was run: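 System: GFP-fusion yeast strain; Incubation: compound exposure 3 h at 30 °C, end-over-end rotation; Measured by: GFP by flow cytometry; Read-out: median GFP fluorescence as percent of plate-mean DMSO wells; Medium: synthetic complete (SC) yeast growth medium; Compound: single test-compound dose, 10 µM final; Benchmarks: DMSO-only negative wells, rapamycin 400 ng/mL positive wells.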

[3] = modulators of MEP2-GFP levels in yeast, confirmation, S. cerevisiae, flow cytometry GFP, cherry picks (AID 2272;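 active = GFP response above 150% of the DMSO control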;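 note: ratio of well signal to plate DMSO mean so 100% equals DMSO level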); conditions: S. cerevisiae MEP2-GFP strain, 3 h, at 10 µM, stronger effect = higher value
[4] = AGP1-GFP expression modulators, hit retest, confirmation, cell-based, flow cytometry, S. cerevisiae, cherry picks (AID 2273);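 note: median GFP channel fluorescence over the whole cell population gate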; conditions: S. cerevisiae AGP1-GFP strain, 3 h, at 10 µM
[5] = modulators of CIT2-GFP expression in yeast, confirmation, S. cerevisiae, GFP fusion, cherry picks, mother/daughter gates (AID 2274); conditions: S. cerevisiae CIT2-GFP strain, flow cytometry, 3 h, at 10 µM, stronger effect = higher value
[6] = measured here: daughter cell gate
[7] = measured here: mother cell gate
[8] = measured here: daughter cell gate response
[9] = measured here: mother cell gate response

SMILES	GFP response vs DMSO [1]	GFP response vs DMSO [1, 6]	GFP response vs DMSO [1, 7]	GFP response relative to DMSO [2]	GFP response relative to DMSO [2, 8]	GFP response relative to DMSO [2, 9]	GFP response vs DMSO [3]	GFP response, % of DMSO [4]	GFP response, % of DMSO [5]	GFP response, % of DMSO [5, 6]	GFP response, % of DMSO [5, 7]
O=C(O)C1Sc2[nH]c(=O)sc2C2c3cc(Br)ccc3OC(=O)C12 (configuration not stated)	96.3% (inactive)	97.6%	96.8%	171% (active)	150%	200%	195% (active)	102% (inactive)	111% (inactive)	108%	113%
O=C1c2cccc3c([N+](=O)[O-])ccc(c23)C(=O)N1CCc1ccccn1	103% (inactive)	104%	99.2%	164% (active)	157%	156%	286% (active)	120% (inactive)	158% (active)	156%	144%
Cc1cc(N2CCCCC2)n2nc(C)c(-c3ccccc3)c2n1	99.7% (inactive)	97.3%	100%	95% (inactive)	97.2%	96.2%	97.8% (inactive)	95% (inactive)	97.8% (inactive)	96.5%	97.7%
O=C1[C@@H]2C3C=CC(O3)[C@@H]2C(=O)N1c1ccccc1	101% (inactive)	102%	100%	107% (inactive)	107%	109%	101% (inactive)	107% (inactive)	100% (inactive)	101%	100%
O=C1/C(=C\c2ccccn2)SC(=S)N1Nc1ncc(C(F)(F)F)cc1Cl	99.1% (inactive)	98.3%	99%	98.8% (inactive)	92.2%	99.5%	102% (inactive)	94.9% (inactive)	95% (inactive)	94.6%	93.3%
COC(=O)c1ccc(N2C(=O)CC(Sc3n[nH]c(C)n3)C2=O)cc1 (configuration not stated)	101% (inactive)	103%	98%	128% (inactive)	130%	131%	108% (inactive)	101% (inactive)	106% (inactive)	108%	103%
O=[N+]([O-])c1cnc(Sc2ccncn2)s1	102% (inactive)	105%	99.2%	166% (active)	148%	182%	141% (inactive)	111% (inactive)	113% (inactive)	124%	102%
CSc1ccc(/C=N/NC(=O)c2ccc(O)cc2)cc1	97.8% (inactive)	98.1%	98.5%	97% (inactive)	97.5%	96.2%	103% (inactive)	103% (inactive)	103% (inactive)	103%	103%
Cc1ccc(NC(=S)c2nc3ccccc3[nH]2)cc1	101% (inactive)	99.6%	99.3%	125% (inactive)	120%	128%	109% (inactive)	88.3% (inactive)	102% (inactive)	103%	99.3%
O=C1Nc2ccccc2C(=O)C1(Cl)Cc1ccccc1 (configuration not stated)	89.6% (inactive)	91.9%	88.3%	132% (inactive)	124%	134%	101% (inactive)	102% (inactive)	94.4% (inactive)	95.8%	90.4%
COC(=O)c1cc(N2C(=O)C3C(C2=O)C2(C)C=CC3(C)O2)ccc1Cl (configuration not stated)	101% (inactive)	101%	92.5%	193% (active)	173%	177%	110% (inactive)	106% (inactive)	101% (inactive)	109%	88.6%
O=C(O)Cc1sc(Nc2ccccc2)nc1-c1cccs1	97.8% (inactive)	98%	97.9%	149% (inactive)	144%	156%	110% (inactive)	99.7% (inactive)	104% (inactive)	104%	103%
CC1=NNC(=O)/C1=C\c1cn(-c2ccccc2)nc1-c1cccs1	92.6% (inactive)	88%	89.6%	288% (active)	122%	269%	103% (inactive)	120% (inactive)	119% (inactive)	93.8%	114%
COc1ccc(N2C(=O)C(Cl)=C(Nc3ccccc3OC)C2=O)cc1	101% (inactive)	98.4%	102%	98.2% (inactive)	94.2%	98.4%	105% (inactive)	98% (inactive)	97.3% (inactive)	97.4%	98.1%
O=c1cnnc(SCc2ccc([N+](=O)[O-])cc2)[nH]1	97.4% (inactive)	99.1%	96.2%	102% (inactive)	101%	100%	105% (inactive)	96% (inactive)	98.3% (inactive)	99.1%	98.5%
CCCCC1OC23CCCCC2C(C#N)(C(=N)O3)C1(C#N)C#N (configuration not stated)	101% (inactive)	100%	96.8%	118% (inactive)	117%	111%	176% (active)	103% (inactive)	119% (inactive)	103%	98.7%
CCOC(=O)Cn1cc(/C=C/[N+](=O)[O-])c2ccccc21	95.8% (inactive)	92.7%	93.5%	160% (active)	153%	157%	99.3% (inactive)	95% (inactive)	88.9% (inactive)	92.3%	83.7%
Nc1ccccc1NC(=O)c1ccccc1	101% (inactive)	103%	99.8%	98.9% (inactive)	96%	99.5%	106% (inactive)	98.4% (inactive)	101% (inactive)	103%	103%
COc1cccc(N=Nc2ccc(O)c3ncccc23)c1	98.2% (inactive)	97.4%	98%	224% (active)	205%	228%	117% (inactive)	91.3% (inactive)	105% (inactive)	106%	99.7%
COc1ccc(-c2ccc(S(=O)(=O)N3CCOCC3)cc2)cc1	95.4% (inactive)	93.9%	95.7%	107% (inactive)	106%	107%	99% (inactive)	100% (inactive)	100% (inactive)	97.4%	102%
N=C1/C(=C\c2ccc(Br)o2)C(=O)N=C2SC(CC(=O)N3CCCCC3)=NN12	97.4% (inactive)	96.8%	95.5%	104% (inactive)	103%	102%	103% (inactive)	104% (inactive)	107% (inactive)	108%	108%
Cc1ccc2c(c1)c(/C=C/c1cc[n+](C)cc1)c(C)n2C	107% (inactive)	109%	108%	178% (active)	194%	173%	226% (active)	114% (inactive)	184% (active)	191%	177%
COc1ccc(C(=O)ON=C2CCN(c3ccc([N+](=O)[O-])cc3)CC2)cc1	97.6% (inactive)	97.5%	97.6%	117% (inactive)	107%	118%	97.5% (inactive)	76.1% (inactive)	108% (inactive)	104%	108%
Cc1cccc(/C(N)=N/OC(=O)C23CC4CC(CC(C4)C2)C3)c1	102% (inactive)	101%	101%	113% (inactive)	108%	119%	108% (inactive)	85% (inactive)	123% (inactive)	111%	127%
COC(=O)/C(=C/c1c[nH]c2ccccc12)[N+](=O)[O-]	99.6% (inactive)	95.1%	95.1%	162% (active)	149%	164%	111% (inactive)	86.9% (inactive)	89.8% (inactive)	89.9%	80.7%
COc1ccc(-c2nn(-c3ccccc3)cc2C(=O)NC(=S)NNC(=O)c2ccncc2)cc1	100% (inactive)	101%	98.3%	105% (inactive)	108%	105%	101% (inactive)	101% (inactive)	107% (inactive)	108%	104%
COc1ccccc1NC(=O)c1ccc([N+](=O)[O-])o1	102% (inactive)	102%	101%	120% (inactive)	115%	122%	102% (inactive)	99.3% (inactive)	107% (inactive)	108%	106%
